Compound activity as filed in PubChem BioAssay.
Hits are enriched below; roughly 6.8% of the tested compounds scored in any of these assays.
AI-2 QS modul = Vibrio harveyi AI-2 quorum sensing modulation. Vibrio harveyi JMH597 AI-2 luminescence/OD600 ratio, 9 h; hits give low values; strain lacks LuxN and CqsS sensors; 0 = neutral-control median. 300,000 compounds, 0.4% hits. activity change, % at 7.5 µM; in the data active = activity change below about -75%, passing the limit was not always enough;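 also: luminescence divided by OD600 gain over 9 h not by final OD600 alone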
PHOSPHO1 block = blocks human PHOSPHO1 phosphatase activity; Q8TCT1; recombinant PHOSPHO1, absorbance phosphatase assay; inhibition, % at 13.3 µM; 290,000 compounds, 1.1% hits; in the data active = inhibition above about 60%
ALR inh = inhibitors of human sulfhydryl oxidase ALR; purified ALR, DTT oxidation, H2O2 HRP-luminol luminescence; inhibition, % (test concentration not listed); 290,000 compounds, 3.8% hits; AID 485317;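 active = mean replicate inhibition above about 79%, with every replicate also reaching it, limit read from the data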
Target sequence (P55789 whole entry, looked up): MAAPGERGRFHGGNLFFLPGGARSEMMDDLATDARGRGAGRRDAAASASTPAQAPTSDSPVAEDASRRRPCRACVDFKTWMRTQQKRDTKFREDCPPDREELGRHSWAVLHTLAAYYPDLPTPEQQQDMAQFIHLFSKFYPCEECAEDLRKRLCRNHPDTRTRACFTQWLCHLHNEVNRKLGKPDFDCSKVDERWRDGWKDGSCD
core dimer inh = blocks dimerization of HCV core protein | TR-FRET GST/Flag-core106 dimerization, 1536-well | inhibition, % at 5 µM | 300,000 compounds, 0.33% hits;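 active = inhibition above the mean of all tested compounds plus 3 SD, set per screening campaign, cut at about 45% in these data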
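assay system = GST-tagged and Flag-tagged HCV core protein residues 1-106 | controls = unlabelled core106 and no-GST-core106 wells | incubation = compound-protein-antibody incubation 4 h at 22.5 °C | probe or stimulus = Eu donor and XL665 acceptor anti-tag antibodies | read-out = % inhibition based on acceptor/donor emission ratio | signal = TR-FRET 671 and 617 nm emission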
HSF-1 act = increases HSF-1 driven luciferase reporter signal; NIH3T3-HGL HSF-1 luciferase reporter, MG132, 8 h; 100% = twice DMSO control signal; activation, % at 9 µM; 300,000 compounds, 1.7% hits;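 active = mean replicate activation of at least 50% with a set share of replicates each reaching 50%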;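 also: 0% = median of the neutral control wells and 100% = twice that signal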
HSF1 inhib = HSF1 inhibition; activity change, negative = inhibition, % at 7.5 µM (by protocol); AID 2098; 300,000 compounds, 0.77% hits; NIH3T3-HGL HSE-luciferase, MG132-induced, luminescence 8 h; hits give low values;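 active = more than half of replicate wells show activity change below -50%, luminescence cut by over half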;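 also: luciferase reports HSF-1 transcriptional activity via heat shock element; 0% = median of DMSO wells and -100% = zero luminescence signal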
* hit, by the source's call; x = no result given.

SMILES	AI-2 QS modul	PHOSPHO1 block	ALR inh	core dimer inh	HSF-1 act	HSF1 inhib
COc1cc(/C=C(\C#N)c2nc3ccc(C)cc3[nH]2)c([N+](=O)[O-])cc1OC	26.8	-2.9	18.9	-11.2	64.0*	21.0
Cc1ccc(NC2CCCCC2NS(=O)(=O)c2ccccc2)c(C)c1 (stereo not drawn)	-1.7	-44.5	85.8*	8.7	11.0	1.5
Nc1ccccc1-c1nc2ccccc2s1	8.7	41.2	-4.8	-0.9	-78.5	-71.3*
CCc1nc2ccccc2n1Cc1ccccc1F	26.1	43.9	-24.0	9.4	8.4	6.5
O=C(CN(C(=O)c1csnn1)c1ccc(F)c(Cl)c1)NCc1ccc(F)cc1	x	6.2	10.0	-3.4	71.9*	22.5
Cc1ccc(NC2=CC(=O)CC(C)(C)C2)cc1F	-2.0	2.0	-7.4	-6.2	-19.5	-1.1
Cc1cccc(C(=O)NNC(=O)c2ccc(NS(=O)(=O)c3cccs3)cc2)c1C	x	x	-1.6	x	x	x
CC(C)(C)NC(=O)CSc1nc(Cc2ccccc2)nc2ccccc12	-0.6	39.0	97.6*	4.5	17.4	18.9
Cc1ccc(NC(=O)CSc2nc(=O)n(CCN3CCOCC3)c3c2CCCC3)cc1	18.3	x	-22.7	-1.7	-21.6	-0.4
Cc1ccc(N/N=C2/CCCNC2=O)cc1	-15.5	93.0*	90.0*	-1.3	4.0	-2.2
O=C(Nc1nnc(-c2ccccc2)s1)c1ccc(F)cc1	17.9	16.1	-10.3	12.6	25.5	11.9
Cc1[nH]n(-c2ccccc2)c(=O)c1C(C[N+](=O)[O-])c1ccc(Br)cc1 (stereo not drawn)	47.7	-1.3	41.1	-1.6	210.2*	180.9
c1ccc(-c2ncc(-c3ccn[nH]3)s2)cc1	9.7	8.0	4.3	7.2	52.6*	30.0
O=C1OC(NC(=O)c2ccccc2)C(n2cc(CO)nn2)=C1Cl (stereo not drawn)	5.9	-29.3	0.1	-47.1	-66.8	-61.9*
O=C(Nc1ccc2c(c1)CCC2)c1cc(S(=O)(=O)N2CCN(c3ccccc3)CC2)ccc1Cl	27.9	1.0	-5.6	54.7*	7.4	5.8
Cc1c(C(=O)c2ccc(Cl)c([N+](=O)[O-])c2)c2ccccn2c1CCC#N	3.2	-10.5	40.1	2.2	-13.4	-0.9
COc1cccc(C(=O)O/N=C(\N)c2ccc(C)cc2)c1	16.0	35.1	42.3	0.6	34.2	11.2
O=C(Nc1ccc(F)c(F)c1)C1CCCN(S(=O)(=O)c2cnc[nH]2)C1 (stereo not drawn)	9.3	25.4	x	8.2	16.2	-4.4
O=C(c1ccco1)N1CCN(c2ccc(Cl)cc2)CC1	15.0	17.5	70.0	-1.9	70.5*	24.4
Cc1cccc(/C=N/NC(=O)c2ccc3c(c2)OCCO3)c1O	8.8	17.0	13.6	-0.5	8.3	11.1
Cc1onc(-c2ccccc2)c1C(=O)NC(=S)NNC(=O)c1cc(-c2ccc(F)cc2)n[nH]1	-5.4	-6.3	0.7	4.8	36.0	12.5
O=C(NC1CCCCC1)C(c1cccs1)N(C(=O)c1ccccn1)c1ccccc1 (stereo not drawn)	19.9	-19.4	-18.2	4.6	5.8	-5.7
Cc1ccc(NC(=O)c2cc(-c3ccco3)nc3ccccc23)cc1S(=O)(=O)N1CCOCC1	41.4	4.5	-16.2	69.1*	9.6	-0.8
Cc1cc(NS(=O)(=O)c2ccccc2)cc(Cl)c1O	5.7	10.6	98.7*	-13.1	5.7	-1.7
Cc1cccc(NC(=S)NNC(=O)c2ccc(Br)o2)c1	-7.2	88.3*	94.4*	-3.6	15.4	2.4
CCNC(=O)c1ccc(CSc2nc3ccccc3s2)cc1	29.0	19.8	98.5*	6.4	20.6	5.0
Cc1ccc(N2C(=O)CS(=O)C(c3ccccc3)C2=O)cc1C (stereo not drawn)	6.5	-99.9	98.1*	5.2	-11.9	3.9
